Activity calls are given as the source filed them. The calls are words filed in the database; no cut-off is given here.
Experiments:
Peregrin (Homo sapiens) = Peregrin (Homo sapiens) (UniProt P55201); experiment: Binding affinity to human N-terminal His-tagged BRPF1 assessed as change in melting temperature at 10 uM by SYPRO orange dye-based fluorescence assay
Procedure, shortened: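 Thermal shift with His-tagged human bromodomain at 2 μM final in 10 mM HEPES pH 7.5, 500 mM NaCl. Compound at 10 μM final with 0.1% DMSO; SYPRO Orange at 1:1000. Equilibrated 3 min at 25 °C, then heated from 25 to 95 °C at 1 °C/min. Melting temperature shift taken from fluorescence; at least duplicate.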

[1] = molecular target: Bromodomain-containing protein 3 (Homo sapiens) (UniProt Q15059); experiment: Binding affinity to human partial length BRD3 bromodomain 2 (G306 to P416 residues) expressed in bacterial expression system at 1 uM by BROMOscan assay
Procedure, shortened: (§1)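 BROMOscan bromodomain cross-screen run by an outside service, compound at 1 µM against 32 recombinant bromodomains. Binding given as percent of control.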

[2] = molecular target: Bromodomain-containing protein 4 (Homo sapiens) (UniProt O60885); experiment: Binding affinity to human partial length BRD4 bromodomain 1 long isoform (N44 to E168 residues) expressed in bacterial expression system at 1 uM by BROMOscan assay; procedure, shortened: as §1
Mus musculus = species on record: Mus musculus; experiment: Inhibition of recombinant mouse ABL L782P/G784R/W785L/L786V mutant (27 to end residues) at 10 uM using EAIYAAPFAKKK as substrate measured after 40 mins in presence of [gamma33P]ATP by scintillation counting method
[3] = tested on: Tyrosine-protein kinase ABL1 (Homo sapiens), P00519 [M351T]; experiment: Inhibition of recombinant human ABL M351T mutant (27 to end residues) at 10 uM using EAIYAAPFAKKK as substrate measured after 40 mins in presence of [gamma33P]ATP by scintillation counting method
[4] = molecular target: Activin receptor type-2A (Homo sapiens) (UniProt P27037); experiment: Inhibition of recombinant human ACTR2 (162 to end residues) at 10 uM using casein as substrate measured after 120 mins in presence of [gamma33P]ATP by scintillation counting method
[5] = molecular target: Cyclin-dependent kinase 14/Cyclin-Y (Homo sapiens) (UniProt O94921+Q8ND76); experiment: Inhibition of human CDK14/cyclinY at 10 uM by radiometric method; type: protein-complex assay
Procedure, shortened: (§2)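 Kinase panel of 422 kinases screened by Eurofins KinaseProfiler at a single test-compound concentration of 10 µM.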

[6] = tested on: Serine/threonine-protein kinase Chk2 (Homo sapiens), O96017 [R145W]; experiment: Inhibition of recombinant human CHK2 R145W mutant (5 to end residues) at 10 uM using KKKVSRSGLYRSPSMPENLNRPR as substrate measured after 40 mins in presence of [gamma33P]ATP by scintillation counting method
[7] = tested on: Epidermal growth factor receptor (Homo sapiens), P00533 [L858R]; experiment: Inhibition of recombinant human EGFR L858R mutant (696 to end residues) at 10 uM using poly(Glu, Tyr) 4:1 as substrate measured after 40 mins in presence of [gamma33P]ATP by scintillation counting method
Sequence of Epidermal growth factor receptor (Homo sapiens), P00533 [L858R] (P00533 whole entry L858R, the tested form may be a part): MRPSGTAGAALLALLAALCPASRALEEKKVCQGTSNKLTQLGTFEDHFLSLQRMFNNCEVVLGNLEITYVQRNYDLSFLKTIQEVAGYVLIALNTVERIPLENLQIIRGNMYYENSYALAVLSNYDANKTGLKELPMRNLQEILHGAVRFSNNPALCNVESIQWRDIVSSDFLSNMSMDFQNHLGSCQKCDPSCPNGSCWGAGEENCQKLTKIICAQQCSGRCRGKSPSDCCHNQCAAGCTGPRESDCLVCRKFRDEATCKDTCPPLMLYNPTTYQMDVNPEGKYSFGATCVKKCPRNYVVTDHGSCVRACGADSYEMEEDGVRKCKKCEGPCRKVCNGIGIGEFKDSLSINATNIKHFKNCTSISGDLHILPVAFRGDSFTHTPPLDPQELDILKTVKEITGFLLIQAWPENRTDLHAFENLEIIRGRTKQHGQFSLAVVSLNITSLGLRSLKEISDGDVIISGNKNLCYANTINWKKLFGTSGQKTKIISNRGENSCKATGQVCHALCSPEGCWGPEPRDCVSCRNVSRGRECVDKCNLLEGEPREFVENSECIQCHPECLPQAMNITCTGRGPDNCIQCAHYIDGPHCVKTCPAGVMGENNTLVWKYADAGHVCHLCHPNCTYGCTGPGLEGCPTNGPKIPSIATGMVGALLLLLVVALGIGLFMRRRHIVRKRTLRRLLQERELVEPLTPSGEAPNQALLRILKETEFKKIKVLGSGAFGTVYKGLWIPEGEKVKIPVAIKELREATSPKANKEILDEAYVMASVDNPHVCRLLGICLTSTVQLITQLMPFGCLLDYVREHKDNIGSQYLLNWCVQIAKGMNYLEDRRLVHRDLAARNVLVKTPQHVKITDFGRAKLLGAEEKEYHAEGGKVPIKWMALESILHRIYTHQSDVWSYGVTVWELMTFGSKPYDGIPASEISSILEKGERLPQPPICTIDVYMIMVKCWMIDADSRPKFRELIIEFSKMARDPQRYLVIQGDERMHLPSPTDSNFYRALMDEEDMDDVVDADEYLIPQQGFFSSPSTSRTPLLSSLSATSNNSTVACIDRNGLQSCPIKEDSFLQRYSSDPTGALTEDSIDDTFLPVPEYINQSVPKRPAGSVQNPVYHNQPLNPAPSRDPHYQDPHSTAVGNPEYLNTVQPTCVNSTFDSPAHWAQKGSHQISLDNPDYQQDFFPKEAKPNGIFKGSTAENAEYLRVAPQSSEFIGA

[8] = molecular target: Fibroblast growth factor receptor 3 (Homo sapiens) (UniProt P22607); experiment: Inhibition of recombinant human FGFR3 (447 to 761 residues) at 10 uM using poly(Glu, Tyr) 4:1 as substrate measured after 40 mins in presence of [gamma33P]ATP by scintillation counting method
[9] = molecular target: Serine/threonine-protein kinase MRCK alpha (Homo sapiens) (UniProt Q5VT25); experiment: Inhibition of recombinant human MRCKalpha (1 to 473 residues) at 10 uM using KKRNRTLTV as substrate measured after 40 mins in presence of [gamma33P]ATP by scintillation counting method
[10] = tested on: Serine/threonine-protein kinase Nek4 (Homo sapiens), P51957 [P225A]; experiment: Inhibition of recombinant full-length human NEK4 P225A mutant at 10 uM using myelin basic protein as substrate measured after 40 mins in presence of [gamma33P]ATP by scintillation counting method
Sequence of Serine/threonine-protein kinase Nek4 (Homo sapiens), P51957 [P225A] (P51957 whole entry P225A): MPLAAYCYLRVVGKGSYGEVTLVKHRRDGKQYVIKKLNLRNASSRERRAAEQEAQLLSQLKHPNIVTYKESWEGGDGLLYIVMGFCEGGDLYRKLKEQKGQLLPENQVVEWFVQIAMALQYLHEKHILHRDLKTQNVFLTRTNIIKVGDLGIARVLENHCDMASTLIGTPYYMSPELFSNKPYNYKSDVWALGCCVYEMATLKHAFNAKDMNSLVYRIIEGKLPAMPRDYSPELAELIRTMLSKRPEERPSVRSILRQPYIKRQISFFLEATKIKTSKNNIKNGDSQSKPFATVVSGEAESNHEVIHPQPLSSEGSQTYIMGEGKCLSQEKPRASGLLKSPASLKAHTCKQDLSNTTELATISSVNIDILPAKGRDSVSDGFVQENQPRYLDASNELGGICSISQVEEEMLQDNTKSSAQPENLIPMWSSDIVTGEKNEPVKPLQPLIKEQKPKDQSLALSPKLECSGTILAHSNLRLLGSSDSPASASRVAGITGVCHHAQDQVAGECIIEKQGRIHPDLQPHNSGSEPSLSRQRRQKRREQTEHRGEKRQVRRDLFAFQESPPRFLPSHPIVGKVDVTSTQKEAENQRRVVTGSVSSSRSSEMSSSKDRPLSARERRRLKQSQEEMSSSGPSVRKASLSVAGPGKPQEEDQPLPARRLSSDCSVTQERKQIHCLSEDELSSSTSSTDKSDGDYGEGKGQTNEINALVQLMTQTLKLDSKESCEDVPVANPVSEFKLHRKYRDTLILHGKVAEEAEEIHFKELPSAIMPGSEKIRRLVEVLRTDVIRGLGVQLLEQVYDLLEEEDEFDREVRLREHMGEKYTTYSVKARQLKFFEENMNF

[11] = molecular target: Serine/threonine-protein kinase Nek6 (Homo sapiens) (UniProt Q9HC98); experiment: Inhibition of recombinant human NEK6 (2 to end residues) at 10 uM using FLAKSFGSPNRAYKK as substrate measured after 40 mins in presence of [gamma33P]ATP by scintillation counting method
Sequence of Serine/threonine-protein kinase Nek6 (Homo sapiens) (Q9HC98 whole entry): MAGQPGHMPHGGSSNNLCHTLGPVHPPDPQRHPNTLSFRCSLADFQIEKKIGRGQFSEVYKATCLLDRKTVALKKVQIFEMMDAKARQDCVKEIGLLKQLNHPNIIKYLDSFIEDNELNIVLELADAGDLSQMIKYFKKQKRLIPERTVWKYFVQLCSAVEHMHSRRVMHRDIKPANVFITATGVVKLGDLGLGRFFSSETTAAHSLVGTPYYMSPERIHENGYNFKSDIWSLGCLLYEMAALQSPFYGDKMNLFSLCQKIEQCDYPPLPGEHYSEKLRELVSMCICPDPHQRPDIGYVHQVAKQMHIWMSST

[12] = molecular target: Protein kinase C theta type (Homo sapiens) (UniProt Q04759); experiment: Inhibition of recombinant full-length human PKCtheta at 10 uM using histone H1as substrate measured after 40 mins in presence of [gamma33P]ATP by scintillation counting method
[13] = tested on: Ribosomal protein S6 kinase alpha-1 (Rattus norvegicus), Q63531 [S637N,G697A]; experiment: Inhibition of recombinant full-length rat Rsk1 S637N/G697A mutant at 10 uM using KKKNRTLSVA as substrate measured after 40 mins in presence of [gamma33P]ATP by scintillation counting method
[14] = molecular target: Ribosomal protein S6 kinase alpha-6 (Homo sapiens) (UniProt Q9UK32); experiment: Inhibition of recombinant full-length human Rsk4 at 10 uM using LRRASLG as substrate measured after 40 mins in presence of [gamma33P]ATP by scintillation counting method
[15] = molecular target: Mitogen-activated protein kinase 12 (Homo sapiens) (UniProt P53778); experiment: Inhibition of recombinant full-length human SAPK3 at 10 uM using myelin basic protein as substrate measured after 40 mins in presence of [gamma33P]ATP by scintillation counting method
Sequence of Mitogen-activated protein kinase 12 (Homo sapiens) (P53778 whole entry): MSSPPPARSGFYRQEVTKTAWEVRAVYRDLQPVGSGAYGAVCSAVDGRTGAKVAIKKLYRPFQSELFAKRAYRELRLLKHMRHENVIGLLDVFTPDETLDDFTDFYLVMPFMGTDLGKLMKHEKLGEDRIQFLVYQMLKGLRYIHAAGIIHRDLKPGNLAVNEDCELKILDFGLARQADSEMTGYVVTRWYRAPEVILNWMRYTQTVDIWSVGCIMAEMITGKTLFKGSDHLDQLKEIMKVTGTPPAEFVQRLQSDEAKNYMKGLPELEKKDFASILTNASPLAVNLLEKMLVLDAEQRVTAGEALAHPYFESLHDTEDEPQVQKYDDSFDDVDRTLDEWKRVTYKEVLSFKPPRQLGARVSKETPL

[16] = molecular target: Serine/threonine-protein kinase 16 (Homo sapiens) (UniProt O75716); experiment: Inhibition of human STK16 at 10 uM by radiometric method; procedure, shortened: as §2
Sequence of Serine/threonine-protein kinase 16 (Homo sapiens) (O75716 whole entry): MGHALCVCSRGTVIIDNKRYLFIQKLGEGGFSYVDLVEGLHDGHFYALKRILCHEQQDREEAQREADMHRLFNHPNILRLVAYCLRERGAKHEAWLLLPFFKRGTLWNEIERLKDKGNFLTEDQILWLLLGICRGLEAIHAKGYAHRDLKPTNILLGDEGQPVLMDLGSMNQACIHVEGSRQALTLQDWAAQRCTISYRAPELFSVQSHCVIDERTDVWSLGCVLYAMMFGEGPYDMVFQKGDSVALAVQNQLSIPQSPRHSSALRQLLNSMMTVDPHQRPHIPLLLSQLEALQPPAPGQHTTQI

[17] = molecular target: Serine/threonine-protein kinase 32A (Homo sapiens) (UniProt Q8WU08); experiment: Inhibition of recombinant full-length human STK32A at 10 uM using casein as substrate measured after 120 mins in presence of [gamma33P]ATP by scintillation counting method
Sequence of Serine/threonine-protein kinase 32A (Homo sapiens) (Q8WU08 whole entry, the tested form may be a part): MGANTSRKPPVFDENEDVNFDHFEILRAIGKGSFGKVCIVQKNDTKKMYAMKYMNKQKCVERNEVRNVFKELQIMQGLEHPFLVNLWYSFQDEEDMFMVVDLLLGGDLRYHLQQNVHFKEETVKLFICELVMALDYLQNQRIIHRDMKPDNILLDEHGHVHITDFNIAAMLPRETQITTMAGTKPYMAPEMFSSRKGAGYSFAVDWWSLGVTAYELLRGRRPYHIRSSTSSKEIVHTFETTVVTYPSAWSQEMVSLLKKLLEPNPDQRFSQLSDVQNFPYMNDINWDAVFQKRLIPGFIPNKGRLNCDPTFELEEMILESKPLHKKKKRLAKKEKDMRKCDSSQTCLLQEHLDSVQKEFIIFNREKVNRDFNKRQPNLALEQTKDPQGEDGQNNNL

[18] = molecular target: Serine/threonine-protein kinase TAO1 (Homo sapiens) (UniProt Q7L7X3); experiment: Inhibition of human TAO1 (1 to 327 residues) using myelin basic protein as substrate measured after 40 mins in presence of [gamma33P]ATP by scintillation counting method
Sequence of Serine/threonine-protein kinase TAO1 (Homo sapiens) (Q7L7X3 whole entry, the tested form may be a part): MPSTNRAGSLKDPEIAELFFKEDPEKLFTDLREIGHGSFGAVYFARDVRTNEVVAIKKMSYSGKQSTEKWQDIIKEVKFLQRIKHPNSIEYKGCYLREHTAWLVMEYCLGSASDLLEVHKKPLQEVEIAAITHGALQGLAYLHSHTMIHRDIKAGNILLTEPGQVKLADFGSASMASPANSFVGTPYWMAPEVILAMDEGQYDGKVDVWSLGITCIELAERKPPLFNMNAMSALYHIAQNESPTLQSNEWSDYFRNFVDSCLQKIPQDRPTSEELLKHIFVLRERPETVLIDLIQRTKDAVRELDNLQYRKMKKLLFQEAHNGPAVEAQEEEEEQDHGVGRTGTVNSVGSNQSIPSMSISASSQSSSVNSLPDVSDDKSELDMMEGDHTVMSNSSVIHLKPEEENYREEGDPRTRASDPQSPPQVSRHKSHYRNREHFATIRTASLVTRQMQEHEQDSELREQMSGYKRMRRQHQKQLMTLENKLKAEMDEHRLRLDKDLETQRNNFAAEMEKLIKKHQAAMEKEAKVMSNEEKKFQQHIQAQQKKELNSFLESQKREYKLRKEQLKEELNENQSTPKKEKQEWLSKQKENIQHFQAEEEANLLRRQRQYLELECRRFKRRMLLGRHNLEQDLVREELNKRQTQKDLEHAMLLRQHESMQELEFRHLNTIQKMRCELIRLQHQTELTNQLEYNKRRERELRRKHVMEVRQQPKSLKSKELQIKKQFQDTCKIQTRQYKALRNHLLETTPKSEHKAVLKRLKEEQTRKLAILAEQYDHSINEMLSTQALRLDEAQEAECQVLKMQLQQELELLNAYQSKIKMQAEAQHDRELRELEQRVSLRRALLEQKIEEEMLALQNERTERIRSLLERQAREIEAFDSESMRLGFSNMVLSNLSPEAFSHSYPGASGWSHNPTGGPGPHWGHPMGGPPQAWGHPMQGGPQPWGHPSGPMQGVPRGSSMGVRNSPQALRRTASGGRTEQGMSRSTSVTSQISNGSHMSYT

[19] = tested on: TGF-beta receptor type-1 (Homo sapiens), P36897 [T204D]; experiment: Inhibition of human TGFBR1 T204D mutant (200 to end residues) using casein as substrate measured after 40 mins in presence of [gamma33P]ATP by scintillation counting method
Sequence of TGF-beta receptor type-1 (Homo sapiens), P36897 [T204D] (P36897 whole entry T204D, the tested form may be a part): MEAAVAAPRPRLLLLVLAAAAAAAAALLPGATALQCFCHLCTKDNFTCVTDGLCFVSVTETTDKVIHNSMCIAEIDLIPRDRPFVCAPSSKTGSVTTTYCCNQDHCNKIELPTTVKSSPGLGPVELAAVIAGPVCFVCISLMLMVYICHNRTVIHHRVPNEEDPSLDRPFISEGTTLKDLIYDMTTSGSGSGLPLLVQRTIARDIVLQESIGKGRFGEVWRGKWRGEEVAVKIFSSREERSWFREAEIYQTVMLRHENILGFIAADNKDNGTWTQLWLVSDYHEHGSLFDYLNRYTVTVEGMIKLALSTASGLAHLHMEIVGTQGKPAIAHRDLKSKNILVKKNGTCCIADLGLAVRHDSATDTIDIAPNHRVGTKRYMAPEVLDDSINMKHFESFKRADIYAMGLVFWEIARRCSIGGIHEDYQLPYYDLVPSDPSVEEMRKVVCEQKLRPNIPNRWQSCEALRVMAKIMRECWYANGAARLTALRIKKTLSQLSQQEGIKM

[20] = molecular target: Serine/threonine-protein kinase ULK2 (Homo sapiens) (UniProt Q8IYT8); experiment: Inhibition of human ULK2 (1 to 306 residues) using casein as substrate measured after 40 mins in presence of [gamma33P]ATP by scintillation counting method
[21] = tested on: PI3-kinase p110-alpha/p85-alpha (Homo sapiens), P27986+P42336 [H1047R]; experiment: Inhibition of recombinant full-length human PI3K p110alpha/p85alpha H1047R mutant at 10 uM using phosphatidylinositol-4, 5-bisphosphate as substrate measured after 40 mins by fluorescence assay; type: protein-complex assay

## CN1C[C@H](Nc2nc3cc[nH]c3c(=O)n2C)C[C@H](c2ccc3c(c2)OCCO3)C1
Peregrin (Homo sapiens)
  ΔTm: 2.6 °C
[1]
  Activity: inactive
[2]
  Activity: inactive
Mus musculus
  inhibition: inactive
[3]
  inhibition: inactive
[4]
  inhibition: inactive
[5]
  inhibition: inactive
[6]
  inhibition: inactive
[7]
  inhibition: inactive
[8]
  inhibition: inactive
[9]
  inhibition: inactive
[10]
  inhibition: inactive
[11]
  inhibition: inactive
[12]
  inhibition: inactive
[13]
  inhibition: inactive
[14]
  inhibition: inactive
[15]
  inhibition: inactive
[16]
  inhibition: inactive
[17]
  inhibition: inactive
[18]
  inhibition: inactive
[19]
  inhibition: inactive
[20]
  inhibition: inactive
[21]
  inhibition: inactive
